# Measurements taken from ChEMBL document CHEMBL1146742, “A-420983: a potent, orally active inhibitor of lck with efficacy in a model of transplant rejection” (Bioorg Med Chem Lett, 2004).
# Assays:
# [1] = Half life was determined in dog after 1 mg/kg (i.v.) and 5 mg/kg (p.o.) administration; assay type: ADME, organism-based, Canis lupus familiaris; settings: in vivo
# In short: (§1)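 Pharmacokinetics were measured in mouse (5 mg/kg iv, 6 mg/kg po) and dog (1 mg/kg iv, 5 mg/kg po). Reported parameters were Cmax (ng/mL), Tmax (h), Vd (L/kg), plasma clearance (L/h/kg), elimination half-life (h) and oral bioavailability F (%).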
# [2] = Time to reach maximum plasma concentration was determined in mouse after 5 mg/kg (i.v.) and 6 mg/kg (p.o.) administration; assay type: ADME, organism-based; settings: po; in short: as §1
# [3] = Volume of distribution was determined in dog after 1 mg/kg (i.v.) and 5 mg/kg (p.o.) administration; assay type: ADME, organism-based, Canis lupus familiaris; settings: in vivo, iv; in short: as §1
# [4] = Bioavailability was determined in dog after 1 mg/kg (i.v.) and 5 mg/kg (p.o.) administration; assay type: ADME, organism-based, Canis lupus familiaris; settings: in vivo, po; in short: as §1
# [5] = Maximum plasma concentration of compound was determined in mouse after 5 mg/kg (i.v.) and 6 mg/kg (p.o.) administration; assay type: ADME, organism-based; settings: po; in short: as §1
# [6] = Plasma clearance was determined in mouse after 5 mg/kg (i.v.) and 6 mg/kg (p.o.) administration; assay type: ADME, organism-based; settings: iv, read-out: Clp (converted); in short: as §1
# [7] = Time to reach maximum plasma concentration was determined in dog after 1 mg/kg (i.v.) and 5 mg/kg (p.o.) administration; assay type: ADME, organism-based, Canis lupus familiaris; settings: po; in short: as §1
# [8] = Bioavailability was determined in mouse after 5 mg/kg (i.v.) and 6 mg/kg (p.o.) administration; assay type: ADME, organism-based; settings: in vivo, po; in short: as §1
# [9] = Plasma clearance was determined in dog after 1 mg/kg (i.v.) and 5 mg/kg (p.o.) administration; assay type: ADME, organism-based, Canis lupus familiaris; settings: iv; in short: as §1
# [10] = Half life was determined in mouse after 5 mg/kg (i.v.) and 6 mg/kg (p.o.) administration; assay type: ADME, organism-based; settings: in vivo; in short: as §1
# [11] = Maximum plasma concentration of compound was determined in dog after 1 mg/kg (i.v.) and 5 mg/kg (p.o.) administration; assay type: ADME, organism-based, Canis lupus familiaris; settings: po; in short: as §1
# [12] = target: T1, Interleukin-2 (Mus musculus) (UniProt P04351); experiment: Percent inhibition of interleukin-2 production by compound was measured after 8 hours of oral administration in mice; assay type: functional, organism-based; settings: concentration not given here
# T1 sequence (whole entry): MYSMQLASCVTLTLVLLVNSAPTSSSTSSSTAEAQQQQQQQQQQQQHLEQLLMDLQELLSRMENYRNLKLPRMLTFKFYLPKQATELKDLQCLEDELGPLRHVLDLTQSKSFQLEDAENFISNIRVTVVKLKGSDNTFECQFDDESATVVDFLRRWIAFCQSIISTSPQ
# [13] = target: T1, Interleukin-2 (Mus musculus); experiment: Effective concentration to suppress interleukin-2 production was measured after 2.5 hours of oral administration in mice; assay type: functional, organism-based
# [14] = target: T1, Interleukin-2 (Mus musculus); experiment: Percent inhibition of interleukin-2 production by compound was measured after 18 hours of oral administration in mice; assay type: functional, organism-based; settings: concentration not given here
# [15] = target: Vascular endothelial growth factor receptor 2 (Homo sapiens, UniProt P35968); experiment: Inhibition of vascular endothelial growth factor receptor 2 activity with 1 mM ATP and biotinylated lck peptide
# Chain of Vascular endothelial growth factor receptor 2 (P35968 whole entry): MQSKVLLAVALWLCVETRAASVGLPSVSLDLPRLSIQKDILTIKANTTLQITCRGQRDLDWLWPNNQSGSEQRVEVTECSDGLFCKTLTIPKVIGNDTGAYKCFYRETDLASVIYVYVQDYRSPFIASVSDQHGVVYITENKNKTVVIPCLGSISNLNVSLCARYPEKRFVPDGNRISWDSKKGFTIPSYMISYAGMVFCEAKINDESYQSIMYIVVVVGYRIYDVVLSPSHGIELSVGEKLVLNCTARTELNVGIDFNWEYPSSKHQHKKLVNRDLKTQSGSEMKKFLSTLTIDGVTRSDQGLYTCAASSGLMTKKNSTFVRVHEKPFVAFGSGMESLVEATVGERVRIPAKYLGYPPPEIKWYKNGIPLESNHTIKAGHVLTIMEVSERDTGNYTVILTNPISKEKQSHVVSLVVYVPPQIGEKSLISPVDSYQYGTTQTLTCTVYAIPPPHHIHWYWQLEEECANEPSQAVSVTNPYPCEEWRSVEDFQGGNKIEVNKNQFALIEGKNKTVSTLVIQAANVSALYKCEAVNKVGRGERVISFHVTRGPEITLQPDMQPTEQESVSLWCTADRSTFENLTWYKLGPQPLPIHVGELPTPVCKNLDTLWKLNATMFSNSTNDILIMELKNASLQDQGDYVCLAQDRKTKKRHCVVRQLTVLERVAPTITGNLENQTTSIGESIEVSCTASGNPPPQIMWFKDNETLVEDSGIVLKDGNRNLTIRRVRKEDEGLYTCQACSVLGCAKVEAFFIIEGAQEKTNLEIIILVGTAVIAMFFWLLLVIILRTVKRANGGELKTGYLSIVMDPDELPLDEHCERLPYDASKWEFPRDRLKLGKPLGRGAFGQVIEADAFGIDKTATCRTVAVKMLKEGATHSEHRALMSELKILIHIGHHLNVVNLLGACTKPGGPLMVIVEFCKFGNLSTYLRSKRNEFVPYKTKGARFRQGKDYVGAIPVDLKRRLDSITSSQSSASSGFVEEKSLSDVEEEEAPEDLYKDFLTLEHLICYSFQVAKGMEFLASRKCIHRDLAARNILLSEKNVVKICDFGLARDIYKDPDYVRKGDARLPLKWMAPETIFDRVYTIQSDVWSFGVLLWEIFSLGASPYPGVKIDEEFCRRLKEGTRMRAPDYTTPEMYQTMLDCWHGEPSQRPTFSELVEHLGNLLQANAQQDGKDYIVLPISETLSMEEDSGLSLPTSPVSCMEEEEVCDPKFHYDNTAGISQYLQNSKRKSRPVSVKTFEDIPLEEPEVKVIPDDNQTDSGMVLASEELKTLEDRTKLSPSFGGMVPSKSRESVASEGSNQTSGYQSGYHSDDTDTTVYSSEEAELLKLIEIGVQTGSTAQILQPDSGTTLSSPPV
# Homo sapiens = species: Homo sapiens; experiment: Inhibition of anti-CD3 mAb induced inter leukein-2 production in human whole blood was evaluated; assay type: functional, organism-based
# [16] = Volume of distribution was determined in mouse after 5 mg/kg (i.v.) and 6 mg/kg (p.o.) administration; assay type: ADME, organism-based; settings: in vivo, iv; in short: as §1
SMILES,half-life [1] [h],Tmax [2] [h],Vd [3] [L/kg],bioavailability [4] [%],Cmax [5] [ng/mL],clearance [6] [mL/min/kg],Tmax [7] [h],bioavailability [8] [%],clearance [9] [mL/min/kg],half-life [10] [h],Cmax [11] [ng/mL],inhibition [12] [%],ED50 [13] [mg/kg],ED90 [13] [mg/kg],inhibition [14] [%],IC50 [15] [nM],IC50 (Homo sapiens) [nM],Vd [16] [L/kg]
COc1cc(-c2nn([C@H]3CC[C@H](N4CCN(C)CC4)CC3)c3ncnc(N)c23)ccc1NC(=O)c1cc2ccccc2n1C,45,8,25,32,51,28.3,24,30,11.7,10,74,> 90,1.5,6,> 90,> 50000,8,25
COc1cc(-c2nn([C@H]3CC[C@H](N4CCN(C)CC4)CC3)c3ncnc(N)c23)ccc1NC(=O)c1cc2ccccc2[nH]1,,,,,,,,,,,,79,7,12.5,33,,6,
COc1cc(-c2nn([C@H]3CC[C@H](N4CCN(C)CC4)CC3)c3ncnc(N)c23)ccc1NCc1ccco1,,,,,,,,,,,,,,,,,10,
COc1cc(-c2nn([C@H]3CC[C@H](N4CCN(C)CC4)CC3)c3ncnc(N)c23)ccc1NC(=O)OCc1ccccc1,,,,,,,,,,,,51,3,14,14,,,
COc1cc(-c2nn([C@H]3CC[C@H](N4CCN(C)CC4)CC3)c3ncnc(N)c23)ccc1NC(=O)c1cc2ccccc2o1,,,,,,,,,,,,48,8.5,12.5,< 10,,7,
